Calls of active or inactive are those of the source. The calls are words filed in the database; no cut-off is given here.
Assays:
[1] = Hydrolytic stability of the compound in phosphate buffer at 50 uM at pH 7.4 up to 24 hrs by HPLC analysis; assay type: physicochemical; conditions: pH 7.4, 24 h
In short: (§1)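 A 5 mM DMSO stock was diluted to 50 µM final in phosphate (pH 7.4), citrate (pH 5.0) or trifluoroacetate (pH 1.2) buffer and incubated at 37 °C. Aliquots taken at 0, 0.5, 1, 4 and 24 h were analysed by reverse-phase HPLC. The mobile phase ran from 10 to 100% acetonitrile against water with 0.05% TFA over 20 min, at 1.0 mL/min.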

[2] = Inhibition of Plasmodium falciparum PNP expressed in Escherichia coli BL21(DE3) using inosine as substrate by spectrophotometric analysis; conditions: read-out: Ki
In short: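 Recombinant PfPNP (His-vector, E. coli BL21(DE3), 1 mM IPTG, 37 °C, 4 h) was assayed at 25 nM. The mix held 50 mM KH2PO4 pH 7.5, 60 mU xanthine oxidase and 25 µM inosine, at 25 °C. Uric acid formation was followed at 293 nm. Rates were measured at five or more inhibitor concentrations.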

Influenza B virus = test: Antiviral activity against Influenza B virus assessed as inhibition of virus-induced cytopathicity at 100 uM by cell-based assay; assay type: functional, organism-based
In short: (§2)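 Inhibition of virus-induced cytopathicity in confluent cell monolayers (HEL, Vero, HeLa or MDCK cells), tested at varying compound concentrations with 100 µM the level assessed. Cytopathicity was scored once it was complete in untreated virus-infected controls. Activity is expressed as EC50, the concentration reducing virus-induced cytopathicity by 50%.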

Human alphaherpesvirus 1 [3] = test: Antiviral activity against thymidine kinase-deficient ACV-resistant Herpes simplex virus type 1 KOS assessed as inhibition of virus-induced cytopathicity at 100 uM by cell-based assay; assay type: functional, organism-based
In short: (§3)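 Confluent HEL, Vero, HeLa or MDCK monolayers were infected with 100 CCID50 of virus in the presence of varying compound concentrations, with 100 µM the level assessed. Cytopathic effect was recorded once it was complete in untreated infected controls. EC50 is the concentration reducing virus-induced cytopathicity by 50%.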

Influenza A virus = test: Antiviral activity against Influenza A virus H1N1 assessed as inhibition of virus-induced cytopathicity at 100 uM by cell-based assay; assay type: functional, organism-based; in short: as §2
HEL = test: Cytotoxicity against HEL up to 100 uM; assay type: cell-based; conditions: human
Vero = test: Cytotoxicity against African green monkey Vero cells up to 100 uM; assay type: cell-based; conditions: chlorocebus sabaeus
Escherichia coli = test: Inhibition of Escherichia coli PNP-mediated inosine hydrolysis assessed as residual activity at 250 uM after 1 hr by RP-HPLC analysis relative to control
In short: (§4)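 Enzyme levels were 20 nM for E. coli and M. hyorhinis PNP and 6 nM for human PNP, in buffer of 50 mM MOPS, 0.2 mM EDTA and 200 mM potassium phosphate, pH 6.5, at 37 °C. Compound (250 µM) and inosine (100 µM) were incubated 60 min. Conversion to hypoxanthine was measured by RP-18 HPLC using an NaH2PO4/heptanesulfonate (pH 3.2) to acetonitrile gradient.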

Sindbis virus = test: Antiviral activity against Sindbis virus assessed as inhibition of virus-induced cytopathicity at 100 uM by cell-based assay; assay type: functional, organism-based
In short: (§5)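 Confluent HEL, Vero, HeLa or MDCK monolayers were infected with 100 CCID50 of virus in the presence of varying compound concentrations. Activity is expressed as EC50, the concentration that halves virus-induced cytopathicity.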

MDCK = test: Cytotoxicity against MDCK cells up to 100 uM; assay type: cell-based, Canis lupus familiaris; conditions: dog
[4] = Hydrolytic stability of the compound in citrate buffer at 50 uM at pH 5 up to 24 hrs by HPLC analysis; assay type: physicochemical; conditions: pH 5, 24 h; in short: as §1
Human alphaherpesvirus 1 [5] = test: Antiviral activity against Herpes simplex virus type 1 KOS assessed as inhibition of virus-induced cytopathicity at 100 uM by cell-based assay; assay type: functional, organism-based; in short: as §5
Punta Toro virus = test: Antiviral activity against Punta Toro virus assessed as inhibition of virus-induced cytopathicity at 100 uM by cell-based assay; assay type: functional, organism-based; in short: as §5
Vaccinia virus = test: Antiviral activity against Vaccinia virus Lederle assessed as inhibition of virus-induced cytopathicity at 100 uM by cell-based assay; assay type: functional, organism-based; conditions: Orthopoxvirus vaccinia; in short: as §3
Human alphaherpesvirus 2 [6] = test: Antiviral activity against Herpes simplex virus type 2 Lyons assessed as inhibition of virus-induced cytopathicity at 100 uM by cell-based assay; assay type: functional, organism-based; in short: as §5
[7] = Half life of the compound in trifluoroacetate buffer at 50 uM at pH 1.2 by HPLC analysis; assay type: physicochemical; in short: as §1
[8] = test system: Respiratory syncytial virus; test: Antiviral activity against Respiratory syncytial virus Long assessed as inhibition of virus-induced cytopathicity at 100 uM by cell-based assay; assay type: functional, organism-based; in short: as §5
Coxsackievirus B4 = test: Antiviral activity against Coxsackievirus B4 assessed as inhibition of virus-induced cytopathicity at 100 uM by cell-based assay; assay type: functional, organism-based; in short: as §5
[9] = test system: Mammalian orthoreovirus 1; test: Antiviral activity against Reovirus 1 assessed as inhibition of virus-induced cytopathicity at 100 uM by cell-based assay; assay type: functional; in short: as §5
CCRF-CEM = test: Cytotoxicity against human CEM cells up to 100 uM; assay type: cell-based
Mesomycoplasma hyorhinis = test: Inhibition of Mycoplasma hyorhinis PNP-mediated inosine hydrolysis assessed as residual activity at 250 uM after 1 hr by RP-HPLC analysis relative to control; in short: as §4
[10] = target: T1, Purine nucleoside phosphorylase (Homo sapiens) (UniProt P00491); test: Inhibition of human PNP-mediated inosine hydrolysis assessed as residual activity at 250 uM after 1 hr by RP-HPLC analysis relative to control; in short: as §4
T1 sequence (whole entry): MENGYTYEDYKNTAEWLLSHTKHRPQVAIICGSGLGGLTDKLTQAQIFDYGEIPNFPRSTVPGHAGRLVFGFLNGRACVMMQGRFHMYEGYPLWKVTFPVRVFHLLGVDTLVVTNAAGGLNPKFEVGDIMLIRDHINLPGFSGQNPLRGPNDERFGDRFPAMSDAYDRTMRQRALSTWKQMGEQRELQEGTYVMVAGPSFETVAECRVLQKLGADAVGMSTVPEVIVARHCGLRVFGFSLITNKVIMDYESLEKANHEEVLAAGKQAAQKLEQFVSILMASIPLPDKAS

Human respirovirus 3 = test: Antiviral activity against Parainfluenza virus 3 assessed as inhibition of virus-induced cytopathicity at 100 uM by cell-based assay; assay type: functional, organism-based; in short: as §5
Influenza A virus H3N2 = test: Antiviral activity against Influenza A virus H3N2 assessed as inhibition of virus-induced cytopathicity at 100 uM by cell-based assay; assay type: functional, organism-based; in short: as §2
Plasmodium falciparum [11] = test: Antiplasmodial activity against chloroquine-sensitive Plasmodium falciparum 3D7 assessed as growth inhibition at 25 uM; assay type: functional, organism-based
In short: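 Intraerythrocytic-stage growth assay against the chloroquine-sensitive P. falciparum 3D7 strain. Compounds were tested at a single level of 25 µM, with chloroquine run in the same assay as reference.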

Human alphaherpesvirus 2 [12] = test: Antiviral activity against Herpes simplex virus type 2 G assessed as inhibition of virus-induced cytopathicity at 100 uM by cell-based assay; assay type: functional, organism-based; conditions: strain G; in short: as §5
HeLa = test: Cytotoxicity against human HeLa cells up to 100 uM; assay type: cell-based
[13] = test system: Vesicular stomatitis virus; test: Antiviral activity against Vesicular stomatitis virus assessed as inhibition of virus-induced cytopathicity at 100 uM by cell-based assay; assay type: functional, organism-based; in short: as §3
Plasmodium falciparum [14] = test: Inhibition of Plasmodium falciparum PNP expressed in Escherichia coli BL21(DE3) using inosine as substrate at 200 uM by spectrophotometric analysis

Compound | Stability [1] | Activity (Influenza B virus) | Activity (Human alphaherpesvirus 1 [3]) | Activity (Influenza A virus) | Activity (HEL) | Activity (Vero) | Activity (Sindbis virus) | Activity (MDCK) | Stability [4] | Activity (Human alphaherpesvirus 1 [5]) | Activity (Punta Toro virus) | Activity (Vaccinia virus) | Activity (Human alphaherpesvirus 2 [6]) | half-life at 50 µM [7] [h] | Activity [8] | Activity (Coxsackievirus B4) | Activity [9] | Activity (CCRF-CEM) | Activity (Human respirovirus 3) | Activity (Influenza A virus H3N2) | further results
O=c1[nH]cnc2c1nc(-c1ccc(C(F)(F)F)cc1)n2[C@@H]1O[C@H](CO)[C@@H](O)[C@H]1O | Stable | inactive | inactive | inactive | Non-toxic | Non-toxic | inactive | Non-toxic | Stable | inactive | inactive | inactive | inactive | 5 | inactive | inactive | inactive | Non-toxic | inactive | inactive | Ki [2]: 3.69 µM; Activity (Escherichia coli): 96%; Activity (Mesomycoplasma hyorhinis): 96%; Activity [10]: 96%; growth inhibition (GI) (Plasmodium falciparum [11]): inactive; Activity (Human alphaherpesvirus 2 [12]): inactive; Activity (HeLa): Non-toxic; Activity [13]: inactive
O=c1[nH]cnc2c1nc(-c1ccncc1)n2[C@@H]1O[C@H](CO)[C@@H](O)[C@H]1O | Stable | inactive | inactive | inactive | Non-toxic | Non-toxic | inactive | Non-toxic | Stable | inactive | inactive | inactive | inactive | 10 | inactive | inactive | inactive | Non-toxic | inactive | inactive | Ki [2]: > 80 µM; Activity (Human alphaherpesvirus 2 [12]): inactive; Activity (HeLa): Non-toxic; Activity [13]: inactive
COc1ccc(-c2nc3c(=O)[nH]cnc3n2[C@@H]2O[C@H](CO)[C@@H](O)[C@H]2O)cc1 | Stable | inactive | inactive | inactive | Non-toxic | Non-toxic | inactive | Non-toxic | Stable | inactive | inactive | inactive | inactive | 5 | inactive | inactive | inactive | Non-toxic | inactive | inactive | inhibition (Plasmodium falciparum [14]): inactive; Activity (Human alphaherpesvirus 2 [12]): inactive; Activity (HeLa): Non-toxic; Activity [13]: inactive

— ChEMBL document CHEMBL3286377, “Microwave-assisted synthesis of C-8 aryl and heteroaryl inosines and determination of their inhibitory activities against Plasmodium falciparum purine nucleoside phosphorylase” (Eur J Med Chem, 2014)
